Bioassay records (PubChem)
Rows were chosen to be rich in hits. Some 1.9% of all compounds tested hit in one or more screens of this group.
M5 PAM – positive allosteric modulators of human muscarinic M5 receptor | P08912 | CHO-K1 hM5, Fluo-8 calcium, ACh EC20 PAM; 0% = ACh EC20, 100% = ACh EC100 | activation, % at 3 µM | 360,000 tested, 0.3% active | AID 624038;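 active = activation above the run cutoff, the mean activation of all test compounds plus 3 SD, cut at about 18% in these data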
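Assay system: CHO-K1 hM5 cells. Also added: acetylcholine at EC20 concentration, added after compound. Dosing: 3 µM, single dose. Times: compound preincubation 140 s before EC20 acetylcholine addition. Signal: Fluo-8 calcium fluorescence. Measure: % activation relative to EC20 and EC100 ACh responses. Repeats: singlicate, one well per test compound.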
M4 ag – CHRM4 agonism in calcium assay; CHO-K1 hM4/Gqi5, Fluo-8 calcium fluorescence; vehicle 0%, full acetylcholine response 100%; activation, % at 3 µM; 360,000 tested, 0.14% active;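 active = activation above the run mean over all test wells plus 3 SD, cut at about 32% in these data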;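 also: peak over basal fluorescence ratio per well then scaled between controls; 0% = DMSO wells and 100% = acetylcholine at EC100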
Target sequence (P08173 whole entry, looked up): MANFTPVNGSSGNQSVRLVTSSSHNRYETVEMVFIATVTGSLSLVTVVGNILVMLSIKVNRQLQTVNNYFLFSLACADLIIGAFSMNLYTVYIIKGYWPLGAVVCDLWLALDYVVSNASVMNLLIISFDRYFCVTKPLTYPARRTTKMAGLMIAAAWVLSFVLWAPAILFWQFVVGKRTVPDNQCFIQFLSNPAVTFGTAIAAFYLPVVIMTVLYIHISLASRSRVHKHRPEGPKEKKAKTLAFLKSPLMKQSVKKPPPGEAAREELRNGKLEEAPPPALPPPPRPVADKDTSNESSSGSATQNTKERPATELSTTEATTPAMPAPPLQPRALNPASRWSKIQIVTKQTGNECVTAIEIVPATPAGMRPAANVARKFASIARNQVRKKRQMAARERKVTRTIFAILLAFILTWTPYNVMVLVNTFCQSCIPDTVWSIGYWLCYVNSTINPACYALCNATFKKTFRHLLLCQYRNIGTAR
M4 antag – antagonists of human muscarinic M4 receptor (CHRM4) | P08173 | CHO-hM4 cells, ACh EC80, Fluo-8 calcium fluorescence | inhibition, % at 3 µM | 360,000 tested, 0.73% active | AID 624125;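 active = inhibition above its plate's cutoff, the mean inhibition of sample wells plus 3 SD, cut at about 27% in these data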;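 also: 0% = acetylcholine EC80 with DMSO and 100% = DMSO without agonist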
M5 ag – CHRM5 agonism in calcium assay; P08912; CHO-K1 hM5 cells, Fluo-8 calcium fluorescence; 0% DMSO wells, 100% maximal acetylcholine response; activation, % at 3 µM; 360,000 tested, 0.19% active; AID 624037;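 active = activation above the run's mean over test compounds plus 3 SD, cut at about 23% in these data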;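 also: signal is peak over basal fluorescence ratio across the kinetic read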
CHRM5 antagonist – antagonists of human muscarinic M5 receptor (CHRM5); P08912; CHO-hM5 cells, Fluo-8 calcium fluorescence, ACh EC80; inhibition, % at 3 µM; 360,000 tested, 0.59% active; AID 624040;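 active = inhibition above a per-plate cutoff, the mean of that plate's test compounds plus 3 SD, cut at about 27% in these data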;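 also: 0% = acetylcholine EC80 with DMSO and 100% = DMSO without agonist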
CHRM4 PAM – positive allosteric modulators of human muscarinic M4 receptor; CHO-K1 hM4/Gqi5, Fluo-8 calcium fluorescence, ACh EC20; 0% = ACh EC20, 100% = maximal ACh; activation, % at 3 µM; 360,000 tested, 0.4% active; AID 624126;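 active = activation above its plate's cutoff, the mean activation of sample wells plus 3 SD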
Starred values were filed as active, the others as inactive.

SMILES	M5 PAM	M4 ag	M4 antag	M5 ag	CHRM5 antagonist	CHRM4 PAM
Cc1cccc(OCC(=O)Oc2ccc(Cl)cc2)c1	4	3	-3	0	2	9
N#Cc1ccccc1/C=C/C(=O)N1CCOCC1	-23	10	4	34*	12	-8
CCCCCCCCN1C(=O)[C@H](CC(=O)N2CCCC2)C[C@@]2(C(=O)OC)CC(C)(C)CC=C12	-2	5	-14	-3	4	10
C=CCC[C@@H](Cc1ccc(F)cc1)C(=O)OC[C@@H]1CCCN1C(=O)[C@H](CC=C)CC(=O)N[C@H](CO)Cc1ccccc1	-3	6	0	-2	8	1
CCOC(=O)C1=C(C)N(CC(C)C)C(=O)C1	1	2	-10	2	6	22*
Cc1cc(Cl)c(S(=O)(=O)N2CCSCC2)cc1OCC(N)=O	-1	4	1	3	-16	19*
CN1CCN(CCCNC(=O)CCc2nnc3n(Cc4ccccc4Cl)c(=O)c4ccccc4n23)CC1	5	2	-6	-6	-1	16*
C=CCn1nc(-c2ccccc2)cc1C(=O)OCC	21*	-2	-13	5	-5	19
O=C(Nc1ccccc1)Nc1ccc(F)c([N+](=O)[O-])c1	-14	13	9	6	27*	-10
Cc1cc(C(=O)N2CCN(c3ccc([N+](=O)[O-])cc3)CC2)c(C)o1	-13	6	-8	2	9	-2
Cn1c(=O)c([N+](=O)[O-])c(Cl)c2ccccc21	-10	-1	41*	0	17	-15
CC1CCN(CCCCOc2ccc(Cl)cc2)CC1	-9	2	24	-6	8	-16
CCN1CCN(CC(=O)Nc2ccc3c(c2)OCO3)C(=O)C1=O	-2	2	-36	-1	-1	6
c1cc2c(cc1CN1CCN(C3CCCCCC3)CC1)OCO2	-14	0	46*	-8	9	-16
COc1ccc(-c2cc(C(=O)N(C)Cc3cccc(OC)c3OC)c3ccccc3n2)cc1OC	-11	17	4	0	16	-6
COC(=O)CC1OCC=C2CN3CCC45C6=CC(=O)C(=O)C([N+](=O)[O-])=C6NC4C1C2CC35 (stereo not given)	1	0	2	1	-4	-1
Cc1cccc(-c2cccc3nccn23)c1	-5	2	-6	-2	3	-1
COC(=O)[C@H](NC(=O)c1cc(-c2ccccc2)sc1N)C(C)C	-3	1	-7	1	3	2
Cc1nn(-c2cc(N3CCNCC3)ccc2[N+](=O)[O-])c(=O)c2ccccc12	19*	1	0	-7	-4	2
CC(C1CC2CCC1C2)n1c(-c2ccco2)n[nH]c1=S (stereo not given)	-15	0	-3	-6	29*	2
COC(=O)[C@@]12C[C@@H](CC(=O)NCCCCc3ccccc3)C(=O)N(Cc3ccc4c(c3)OCO4)C1=CCC(C)(C)C2	8	8	-21	1	-10	11
COc1ccc(NS(=O)(=O)c2cccc(C(=O)NCC(c3ccccc3OC)N3CCCC3)c2)cc1 (stereo not given)	-34	1	18	-10	21	-10
O=C1CSC(c2ccccn2)N1c1ccccc1 (stereo not given)	3	1	0	-1	1	10
O=C(COC(=O)CNC(=O)c1ccc(Br)o1)Nc1ccc2c(c1)OCCO2	0	2	16	4	0	-5
C=CCN(C(=O)C1CC(=O)N(C2CCCC2)C1)c1nc(-c2ccc(S(C)(=O)=O)cc2)cs1 (stereo not given)	-44	32*	19	13	19	-13
SMILES	M5 PAM	M4 ag	M4 antag	M5 ag	CHRM5 antagonist	CHRM4 PAM
COc1cccc(N=Nc2ccc(O)c3ncccc23)c1	-19	30	34*	54*	28*	-9
Cc1cccc(NC(=O)c2sc3nc(-c4ccc(F)cc4)cn3c2C)n1	-18	4	0	-7	32*	-7
CC(OC(=O)c1cccc(S(=O)(=O)N2CCN(C)CC2)c1)C(=O)Nc1ccc(C(N)=O)cc1 (stereo not given)	-9	0	-4	3	3	5
Cc1cccc2sc(N(CCCN(C)C)C(=O)c3nc4ccccc4s3)nc12	-4	2	-8	-2	-8	0
CCNC(=O)C1(C)CCCN(C(=O)c2cc(OC)ccc2Br)C1 (stereo not given)	1	0	-6	2	-3	3
CCOC(=O)/C(=C\c1cccnc1)C(=O)c1cc(C(C)=O)c(Nc2ccccc2)s1	1	5	46*	-5	10	-3
CC(=O)c1cccc(S(=O)(=O)N2CCC(C(=O)O)(c3ccccc3)CC2)c1	-2	0	-31	-3	2	16*
O=C(CSc1nnnn1-c1ccccc1)NCc1cccs1	20*	1	-7	3	-17	6
C1CC2CN(c3nc4nonc4nc3N3CCSCC3)CCN2C1 (stereo not given)	-5	1	9	-8	0	-10
O=C(NC1CCCCC1)C1c2ccccc2OCC(=O)N1CCc1c[nH]c2ccccc12 (stereo not given)	8	1	3	5	-9	8
CSc1nsc(SC)c1C(=O)NC(=O)Nc1cccnc1	22*	0	-3	4	-11	3
Cc1noc(C)c1C(=O)N(C)C[C@@H]1OCc2ccccc2-c2c(n(C)c3ccccc23)C(=O)N([C@H](C)CO)C[C@H]1C	2	1	-13	1	-4	1
